Results on nine molecules are retold here after ChEMBL document CHEMBL1129996, “1-Aryl-3,5-dihydro-4H-2,3-benzodiazepin-4-ones: novel AMPA receptor antagonists” (J Med Chem, 1997).

Data set [1] in a line: Relative lipophilicity of compound. The data set is classed as physicochemical. The settings on record: reversed-phase TLC, acetone/water 2:1. In short, it runs like this: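 Reversed-phase TLC type lipophilicity: plates dried 105 °C 1 h, mobile phase acetone:water 2:1, 1 µL of 3 mg/mL CHCl3 solution spotted; five runs with varied positions, mean Rf converted as Rm = log[(1/Rf) - 1].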

For data set [2], the species on record is Mus musculus. Kind of data set: Audiogenic seizures after concomitant treatment with Flumazenil (8.24 uM) in DBA / 2 mice tonic phase. Format: functional.
Data set [3] deals with Mus musculus. Kind of data set: Anticonvulsant activity against the tonic seizures induced by icv injection of AMPA in DBA / 2 mice at a dose range of 10-200 uM/kg. Format: functional. The following applies: central.
For data set [4], the species on record is Mus musculus. Kind of data set: Pentylenetetrazole-induced seizures in Swiss mice after 45 min pretreatment at a dose range 10-150 uM / kg (95% confidence limits). The data set is classed as functional.
Data set [5] has as its system Mus musculus. Put plainly: Audiogenic seizures after pretreatment with Aniracetam in DBA / 2 mice tonic phase at a dose range of 10-200 uM/kg. The data set is classed as functional. In outline:
(§1)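 DBA/2 mice pretreated with aniracetam 50 nmol icv 60 min before auditory testing, with ip 2,3-benzodiazepine; audiogenic clonic and tonic phases scored; ED50 by Litchfield-Wilcoxon.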

A short description of data set [6]: Motor toxicity in 50% of mice on locomotion assessed by Rotarod test following 30 min ip administration. Format: organism-based. The following applies: mouse, in vivo. In outline: (§2)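 Male Swiss mice (20-26 g, 48-54 days), groups of 10, trained on rotarod (3 cm, 8 rpm); tested 30 min after ip dosing. Impairment = failure to stay on for 2 min; TD50 (95% confidence limits) by Litchfield-Wilcoxon.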

Data set [7] relates to Mus musculus. Put plainly: Anticonvulsant activity against the maximal electroshock in Swiss mice after 45 minutes pretreatment at a dose range uM/kg. The data set is classed as functional. In short, it runs like this:
(§3)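 Swiss mice dosed ip in 50% DMSO/50% saline 45 min before ear-clip electroshock (50 mA, 20 ms pulses, 35 Hz, 400 ms). Protection = abolition of tonic hindlimb extension. Usually 4-5 doses with 8-10 mice each; ED50 (95% confidence limits) by Litchfield-Wilcoxon.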

Data set [8] concerns Mus musculus. Put plainly: Audiogenic seizures after pretreatment with Aniracetam in DBA / 2 mice clonic phase at a dose range of 10-200 uM/kg. Format: functional. In outline: as §1
Data set [9] deals with Mus musculus. Put plainly: Anticonvulsant activity against clonic phase of the audiogenic seizures in DBA / 2 mice 30 min after ip administration at a dose range 10-100 uM/kg. Format: functional. The following applies: 0.5 h. In short, it runs like this: (§4)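 Groups of 10 DBA/2 mice of either sex; drug ip (0.1 mL/10 g) as fresh solution in 50% DMSO/50% saline, 30 min before auditory stimulation (12-16 kHz, 109 dB, 60 s or until tonic extension) under perspex dome after 60 s habituation. Latency and incidence of wild running, clonic and tonic phases scored; ED50 (95% confidence limits) by Litchfield-Wilcoxon.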

Data set [10] is filed under the species Mus musculus. Put plainly: Audiogenic seizures after concomitant treatment with Flumazenil (24.72 uM) in DBA / 2 mice clonic phase. The data set is classed as functional.
For data set [11], the species on record is Mus musculus. Kind of data set: Audiogenic seizures after concomitant treatment with Flumazenil (24.72 uM) in DBA / 2 mice tonic phase. The data set is classed as functional.
In data set [12] the test system is Mus musculus. Kind of data set: Anticonvulsant activity against the clonic seizures induced by icv injection of AMPA in DBA / 2 mice at a dose range of 10-200 uM / kg (95% confidence limits). The following applies: central. The data set is classed as functional.
Data set [13] is filed under the species Mus musculus. Kind of data set: Audiogenic seizures after concomitant treatment with Flumazenil (8.24 uM) in DBA / 2 mice clonic phase. Format: functional.
Data set [14] in a line: Therapeutic index it is the ratio between TD50 and ED50 (from the clonic phase of the audiogenic seizures). The following applies: read-out: TI. In short, it runs like this:
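Therapeutic index computed as rotarod TD50 divided by ED50 for the clonic phase of audiogenic seizures in DBA/2 mice.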

Data set [15] concerns Mus musculus. Kind of data set: Anticonvulsant activity against tonic phase of the audiogenic seizures in DBA / 2 mice 30 min after ip administration at a dose range 10-100 uM/kg. The data set is classed as functional. The settings on record: 0.5 h. In short, it runs like this: as §4
Data set [16] concerns Mus musculus. Kind of data set: Anticonvulsant activity against clonic phase of the audiogenic seizures in DBA / 2 mice 30 min after ip administration at a dose range 10-66 uM/kg. Format: functional. The settings on record: 0.5 h. In short, it runs like this:
as §4

Data set [17] has as its system Mus musculus. Put plainly: Anticonvulsant activity against tonic phase of the audiogenic seizures in DBA / 2 mice 30 min after ip administration at a dose range 10-66 uM/kg. Format: functional. The following applies: 0.5 h. In outline: as §4
For data set [18], the system named is Mus musculus. Kind of data set: Anticonvulsant activity against tonic phase of the audiogenic seizures in DBA / 2 mice 30 min after ip administration at a dose range 33-133 uM/kg. The data set is classed as functional. The settings on record: 0.5 h. In short, it runs like this:
as §4

In data set [19] the test system is Mus musculus. Put plainly: Anticonvulsant activity against clonic phase of the audiogenic seizures in DBA / 2 mice 30 min after ip administration at a dose range 33-133 uM/kg. The data set is classed as functional. The following applies: 0.5 h. In outline:
as §4

The subject of data set [20] is Mus musculus. Kind of data set: Anticonvulsant activity against the maximal electroshock in Swiss mice after 45 minutes pretreatment at a dose range 33-200 uM/kg. The data set is classed as functional. In outline:
as §3

Data set [21] concerns Mus musculus. Kind of data set: Anticonvulsant activity against tonic phase of the audiogenic seizures in DBA / 2 mice 30 min after ip administration at a dose range 33-200 uM/kg. The data set is classed as functional. The settings on record: 0.5 h. In short, it runs like this: as §4
For data set [22], the system named is Mus musculus. Put plainly: Anticonvulsant activity against clonic phase of the audiogenic seizures in DBA / 2 mice 30 min after ip administration at a dose range 33-200 uM/kg. The data set is classed as functional. The settings on record: 0.5 h. In short, it runs like this: as §4
Data set [23] concerns Mus musculus. Put plainly: Pentylenetetrazole-induced seizures in Swiss mice after 45 min pretreatment at a dose range 33-200 uM/kg. Format: functional.
Data set [24] in a line: Motor toxicity in 50% of mice on locomotion assessed by Rotarod test following 30 min ip administration (95% confidence limits). The data set is classed as organism-based. The following applies: mouse, in vivo. In short, it runs like this:
as §2

The subject of data set [25] is Mus musculus. Kind of data set: Anticonvulsant activity against clonic phase of the audiogenic seizures in DBA / 2 mice 30 min after ip administration at a dose range 10-120 uM/kg. Format: functional. The settings on record: 0.5 h. In short, it runs like this: as §4
Data set [26] has as its system Mus musculus. Put plainly: Anticonvulsant activity against the maximal electroshock in Swiss mice after 45 minutes pretreatment at a dose range 10-150 uM/kg. The data set is classed as functional. In short, it runs like this:
as §3

Data set [27] has as its system Mus musculus. Put plainly: Anticonvulsant activity against tonic phase of the audiogenic seizures in DBA / 2 mice 30 min after ip administration at a dose range 10-120 uM/kg. The data set is classed as functional. The settings on record: 0.5 h. In short, it runs like this:
as §4

Data set [28] has as its system Mus musculus. Kind of data set: Anticonvulsant activity against clonic phase of the audiogenic seizures in DBA / 2 mice 30 min after ip administration at a dose range 33-66 uM/kg. The data set is classed as functional. The following applies: 0.5 h. In short, it runs like this: as §4
Data set [29] relates to Mus musculus. Kind of data set: Anticonvulsant activity against tonic phase of the audiogenic seizures in DBA / 2 mice 30 min after ip administration at a dose range 33-66 uM/kg. Format: functional. The following applies: 0.5 h. In outline:
as §4

Where “and” joins values, the source holds several entries; their conditions need not be identical. Equal values may be shown once. A value given as a limit tells only on which side of the number the result lay.

`COc1cc2c(cc1OC)C(c1ccc(N)cc1)=NN(C)C(=O)C2`: the Rm in data set [1] is reported as -0.374. For the same molecule, the ED50 in the data set filed under Mus musculus [2] is 38.5 µmol/kg; in the data set on Mus musculus [3], 62.4 µmol/kg; in the data set filed under Mus musculus [4], 70.8 µmol/kg; in the data set with Mus musculus [5], 112 µmol/kg; with Mus musculus [7], 57.2 µmol/kg; in the data set on Mus musculus [8], 141 µmol/kg. Besides, the ED50 is 50.2 µmol/kg and 16.3 mg/kg with Mus musculus [9]; 45.9 µmol/kg in the data set listed under Mus musculus [10]; 32.2 µmol/kg in the data set filed under Mus musculus [11]; 72.1 µmol/kg in the data set with Mus musculus [12]; 51.2 µmol/kg in the data set listed under Mus musculus [13]; 43.7 µmol/kg and 14.2 mg/kg with Mus musculus [15]. In data set [6], this molecule came in with a TD50 at 0.5 h of 159 µmol/kg. Besides, in [14], the therapeutic index (TD50/ED50) was 3.2.

For `COc1cc2c(cc1OC)C(c1cccc(N)c1)=NN(C)C(=O)C2`, the Rm in data set [1] was -0.327. For the same molecule, the ED50 is 36.8 µmol/kg and 11.9 mg/kg in the data set with Mus musculus [16]; 30.6 µmol/kg and 9.94 mg/kg in the data set with Mus musculus [17].

For `COc1ccc2c(c1)CC(=O)N(C)N=C2c1ccccc1`, in data set [1], the Rm is recorded as 0.189. Besides, the ED50 in the data set with Mus musculus [18] was 99.1 µmol/kg and 27.8 mg/kg; in the data set with Mus musculus [19], 117 µmol/kg and 32.8 mg/kg.

With `COc1ccc2c(c1)CC(=O)NN=C2c1ccccc1`, the Rm in data set [1] is given as -0.052. Further, the ED50 in the data set on Mus musculus [20] was 73.4 µmol/kg; in the data set on Mus musculus [21], 64.8 µmol/kg and 17.2 mg/kg; with Mus musculus [22], 75.5 µmol/kg and 20 mg/kg; in the data set with Mus musculus [23], 98.2 µmol/kg. The same molecule showed a TD50 at 0.5 h in data set [6] of 197 µmol/kg. In addition, the therapeutic index (TD50/ED50) in data set [14] was 2.6.

The molecule `COc1cc2c(cc1OC)C(c1ccc(N(C(C)=O)C(C)=O)cc1)=NN(C(C)=O)C(=O)C2` registered a Rm in [1] of -0.673. The ED50 was 56.8 µmol/kg and 24.8 mg/kg in the data set with Mus musculus [9]; 43.9 µmol/kg and 19.2 mg/kg with Mus musculus [15].

Molecule `COc1cc2c(cc1OC)C(c1ccc([N+](=O)[O-])cc1)=NNC(=O)C2` gave a Rm in data set [1] of -0.096. The TD50 at 0.5 h in data set [24] was more than 150 µmol/kg. Besides, the ED50 is > 120 µmol/kg and > 44 mg/kg with Mus musculus [25]; more than 150 µmol/kg in the data set listed under Mus musculus [4]; more than 150 µmol/kg in the data set on Mus musculus [26]; > 120 µmol/kg and > 44 mg/kg with Mus musculus [27].

`COc1cc2c(cc1OC)C(c1ccccc1)=NN(C(C)=O)C(=O)C2` yielded a Rm in data set [1] of -0.052. In [6], this molecule yielded a TD50 at 0.5 h of 181 µmol/kg. Besides, the ED50 in the data set on Mus musculus [9] was 101 µmol/kg and 33.3 mg/kg; with Mus musculus [15], 72.1 µmol/kg and 24.4 mg/kg. For the same molecule, the therapeutic index (TD50/ED50) in data set [14] amounted to 1.8.

On to `COc1cc2c(cc1OC)C(c1ccc(Cl)cc1)=NN(C)C(=O)C2`, for which the Rm in data set [1] is recorded as 0.25. Besides, the ED50 in the data set with Mus musculus [28] was 41.2 µmol/kg and 14.2 mg/kg; in the data set with Mus musculus [29], 38.6 µmol/kg and 13.3 mg/kg.

With `COc1cc2c(cc1OC)C(c1cccc([N+](=O)[O-])c1)=NN(C)C(=O)C2`, the Rm in [1] worked out at 0.052. Besides, the ED50 in the data set with Mus musculus [25] was > 120 µmol/kg and > 44 mg/kg; in the data set with Mus musculus [27], > 120 µmol/kg and > 44 mg/kg.
